Measurements from ChEMBL document CHEMBL2429834, “Potent histone deacetylase inhibitors derived from 4-(aminomethyl)-N-hydroxybenzamide with high selectivity for the HDAC6 isoform” (J Med Chem, 2013).
pIC50: −log10 of the molar value. Values after ≈ are worked out from the molar mass of the structure shown.

Tests used:
[1] = Selectivity ratio of IC50 for HDAC1/2 in human HeLa cell nuclear extract to IC50 for N-terminal GST-tagged recombinant HDAC6 (unknown origin); format: cell-based
In short: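 HDAC6 leg: 1 nM GST-HDAC6 with 8 μM Ac-Arg-Gly-Lys(Ac)-AMC. Nuclear-extract leg: 30 μg/mL HeLa nuclear extract (mainly HDAC1/2) with 20 μM of the same substrate in 50 mM Tris-Cl, 137 mM NaCl, 2.7 mM KCl, 1 mM MgCl2, pH 8.0.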

[2] = Kinetic solubility of the compound in potassium phosphate buffer at pH 6.8 by turbidometric analysis; format: physicochemical; conditions: read-out: Kinetic_solubility
[3] = target: T1, Protein deacetylase HDAC6 (Homo sapiens) (UniProt Q9UBN7); test: Inhibition of HDAC6 in human HeLa cells using acetyl tubulin as substrate assessed as Ac-Lys accumulation in nuclear histones at 20 uM after 24 hrs by immunofluorescence assay relative to control
T1 sequence (whole entry): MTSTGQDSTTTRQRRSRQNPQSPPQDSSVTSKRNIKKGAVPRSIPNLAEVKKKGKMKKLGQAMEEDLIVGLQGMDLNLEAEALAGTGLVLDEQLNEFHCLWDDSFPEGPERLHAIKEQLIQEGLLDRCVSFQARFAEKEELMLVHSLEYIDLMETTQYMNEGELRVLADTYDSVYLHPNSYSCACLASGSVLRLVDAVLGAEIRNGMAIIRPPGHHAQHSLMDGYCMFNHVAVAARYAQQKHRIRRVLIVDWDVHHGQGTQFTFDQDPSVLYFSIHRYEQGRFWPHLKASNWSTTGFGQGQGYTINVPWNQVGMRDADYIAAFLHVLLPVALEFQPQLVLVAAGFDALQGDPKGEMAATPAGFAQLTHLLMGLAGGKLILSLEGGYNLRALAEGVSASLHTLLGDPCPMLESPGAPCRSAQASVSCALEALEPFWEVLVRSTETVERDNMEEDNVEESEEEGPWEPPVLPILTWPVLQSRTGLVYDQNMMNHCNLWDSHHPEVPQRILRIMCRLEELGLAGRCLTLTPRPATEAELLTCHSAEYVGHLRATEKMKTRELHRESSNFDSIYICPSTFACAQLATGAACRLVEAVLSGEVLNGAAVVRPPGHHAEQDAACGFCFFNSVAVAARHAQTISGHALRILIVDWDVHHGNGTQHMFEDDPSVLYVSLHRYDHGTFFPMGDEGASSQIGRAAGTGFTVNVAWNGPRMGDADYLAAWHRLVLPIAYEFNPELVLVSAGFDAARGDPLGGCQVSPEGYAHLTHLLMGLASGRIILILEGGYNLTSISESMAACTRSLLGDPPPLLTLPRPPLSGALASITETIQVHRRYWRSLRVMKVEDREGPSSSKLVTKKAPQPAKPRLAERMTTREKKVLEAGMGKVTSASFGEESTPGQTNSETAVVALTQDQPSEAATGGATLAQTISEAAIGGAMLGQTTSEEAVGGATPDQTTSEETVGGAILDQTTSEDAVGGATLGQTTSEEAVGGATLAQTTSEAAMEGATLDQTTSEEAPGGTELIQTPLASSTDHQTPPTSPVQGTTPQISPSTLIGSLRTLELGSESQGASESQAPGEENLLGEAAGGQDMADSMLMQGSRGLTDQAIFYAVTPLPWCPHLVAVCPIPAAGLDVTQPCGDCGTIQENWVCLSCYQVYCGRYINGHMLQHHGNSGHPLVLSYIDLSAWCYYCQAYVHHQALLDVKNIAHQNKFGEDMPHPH

[4] = target: T2, Protein deacetylase HDAC6 (Homo sapiens, UniProt Q9UBN7); test: Inhibition of N-terminal GST-tagged recombinant HDAC6 (unknown origin) assessed as deacetylation of Ac-Arg-Gly-Lys (Ac) after 1 hr by fluorescence plate reader analysis in presence of trypsin
T2 sequence (Q9UBN7 whole entry): T1 sequence (whole entry)

Homo sapiens = organism: Homo sapiens; test: Selectivity ratio of IC50 for full length C-terminal His6x-tagged recombinant human HDAC8 to IC50 for N-terminal GST-tagged recombinant HDAC6 (unknown origin)
[5] = target: T2, Protein deacetylase HDAC6; test: Inhibition of HDAC6 in human HeLa cells using acetyl tubulin as substrate assessed as Ac-tubulin accumulation in cytosol after 6 hrs by immunofluorescence assay

SMILES | solubility kinetic [2] | inhibition [3] | pIC50 [4] | Ratio IC50 (Homo sapiens) | pIC50 [5] | Ratio IC50 [1]
O=C(NO)c1cc2c(s1)CCN(C(=O)C1CCCCC1)C2 | > 200 µM | < 20% | 7.44 | 40 | 6.79 | 47
O=C(NO)c1ccc2c(c1)CCN(S(=O)(=O)c1ccc(C(F)(F)F)cc1)C2 | 25 µM (≈ 10 µg/mL) | < 20% | 7.22 |  | 5.89 | 610
CC(C)(C)C(=O)N1CCCc2cc(C(=O)NO)ccc2C1 | > 200 µM | < 20% | 6.31 | 40 | 5.43 | > 200
Cn1cccc1C(=O)N1CCc2sc(C(=O)NO)cc2C1 | > 200 µM | < 20% | 7.62 |  | 7.74 | 30
Cn1cccc1C(=O)NCc1ccc(C(=O)NO)s1 | > 200 µM |  | 7.72 | 40 |  | 202
O=C(NO)c1ccc2c(c1)CCN(C(=O)C1CCCCC1)C2 | > 200 µM | < 20% | 7.30 |  | 6.27 | 730
Cn1cccc1C(=O)N1CCc2ccc(C(=O)NO)cc2CC1 | > 200 µM | < 20% | 6.89 | 40 | 5.82 | 480
CC(C)(C)C(=O)NCc1ccc(C(=O)NO)cc1 | > 200 µM |  | 7.10 | 40 |  | 200
CC(C)(C)C(=O)N1CCc2ccc(C(=O)NO)cc2CC1 | > 200 µM | < 20% | 6.92 | 40 | 6.24 | 340
O=C(NO)c1ccc2c(c1)CCCN(C(=O)C1CCCCCC1)C2 | > 200 µM | < 20% | 6.47 | 40 | 5.54 | > 200
O=C(NO)c1ccc2c(c1)CCN(C(=O)C1CCCCCC1)C2 | > 200 µM | < 20% | 7.27 |  | 6.47 | 650
O=C(NO)c1ccc2c(c1)CCN(C(=O)C1CCCCCC1)CC2 | > 200 µM | < 20% | 6.92 | 40 | 5.70 | 340
CC(C)(C)C(=O)N1CCc2sc(C(=O)NO)cc2C1 | > 200 µM | < 20% | 7.33 | 40 | 6.75 | 64

Continued by rising pIC50 [4], values first:

solubility kinetic [2] | inhibition [3] | pIC50 [4] | Ratio IC50 (Homo sapiens) | pIC50 [5] | SMILES | Ratio IC50 [1]
> 200 µM |  | 4.92 |  |  | Cn1cccc1C(=O)NCc1cnc(C(=O)NO)s1 | 8
> 200 µM | < 20% | 6.92 | 40 | 5.51 | O=C(NO)c1ccc2c(c1)CCCN(C(=O)c1ccc(-c3ccccc3)cc1)C2 | 60
> 200 µM |  | 7.12 | 40 |  | O=C(NO)c1ccc(CNC(=O)C2CCCCC2)cc1 | 84
> 200 µM | < 20% | 7.23 | 40 | 5.59 | O=C(NO)c1ccc2c(c1)CCN(C(=O)c1ccc(-c3ccccc3)cc1)CC2 | 340
> 200 µM |  | 7.28 | 40 |  | Cn1cccc1C(=O)NCc1ncc(C(=O)NO)s1 | 123
> 200 µM | < 20% | 7.46 | 40 | 6.80 | CC(C)(C)C(=O)N1CCc2cc(C(=O)NO)sc2C1 | 71
> 200 µM | < 20% | 7.55 |  | 8.30 | Cn1cccc1C(=O)N1CCc2cc(C(=O)NO)sc2C1 | 14
> 200 µM | < 20% | 7.70 |  | 7.30 | O=C(NO)c1cc2c(s1)CN(C(=O)C1CCCCC1)CC2 | 50
